Data reported in ChEMBL document CHEMBL3244325, “Diastereoisomeric N-tetrahydrofurfurylnoroxymorphones with opioid agonist--antagonist properties” (J Med Chem, 1977).

Experiments:
Mus musculus [1] = assay: Analgesic activity in sc dosed mouse by tail clip method; assay type: functional
Mus musculus [2] = assay: Analgesic activity in sc dosed mouse by hot plate method; assay type: functional
Mus musculus [3] = assay: Analgesic activity in sc dosed mouse assessed as inhibition of phenylquinone-induced writhing; assay type: functional
Mus musculus [4] = organism: Mus musculus; assay: Inhibition of morphine-induced analgesia in mouse by tail clip method; assay type: functional
Outline: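 Mice dosed subcutaneously; morphine antagonism measured as suppression of morphine analgesia by a tail-clip-based procedure. AD50 in mg/kg estimated by graphical evaluation of log dose-response curves.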

[5] = Toxicity in sc dosed mouse; assay type: organism-based; settings: in vivo
Outline: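 Acute toxicity in mice, expressed as LD50 calculated by the Litchfield and Wilcoxon method.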

Mus musculus [6] = assay: Ratio of morphine hydrochloride ED50 to compound ED50 for sc dosed mouse assessed as inhibition of phenylquinone-induced writhing; assay type: functional
Mus musculus [7] = assay: Ratio of LD50 in sc dosed mouse to ED50 in sc dosed mouse by writhing test

Row | SMILES | ED50 (Mus musculus [1]) | ED50 (Mus musculus [2]) | ED50 (Mus musculus [3]) | AD50 (Mus musculus [4]) | LD50 [5] | Ratio ED50 (Mus musculus [6]) | Ratio LD50/ED50 (Mus musculus [7])
1 | Cl.O=C1CC[C@@]2(O)[C@H]3Cc4ccc(O)c5c4[C@@]2(CCN3C[C@H]2CCCO2)[C@H]1O5 | 200 mg/kg | 1.9 mg/kg | 0.02 mg/kg | 4 mg/kg | 955 mg/kg | 25 | 47750
2 | Cl.O=C1CC[C@@]2(O)[C@H]3Cc4ccc(O)c5c4[C@@]2(CCN3C[C@@H]2CCCO2)[C@H]1O5 | – | – | – | 5 mg/kg | 810 mg/kg | – | –
3 | CN1CC[C@]23c4c5ccc(O)c4O[C@H]2[C@@H](O)C=C[C@H]3[C@H]1C5.Cl [MORPHINE HYDROCHLORIDE] | 11 mg/kg | 1.2 mg/kg | 0.5 mg/kg | – | – | – | –
4 | C=CCN1CC[C@]23c4c5ccc(O)c4O[C@H]2[C@@H](O)C=C[C@H]3[C@H]1C5.Cl [NALORPHINE HYDROCHLORIDE] | – | – | 0.5 mg/kg | 1 mg/kg | 560 mg/kg | – | –
5 | C=CCN1CC[C@]23c4c5ccc(O)c4O[C@H]2C(=O)CC[C@@]3(O)[C@H]1C5.Cl [NALOXONE HYDROCHLORIDE] | – | – | – | 0.03 mg/kg | 286 mg/kg | – | –
6 | CC(C)=CCN1CCC2(C)c3cc(O)ccc3CC1C2C.Cl (stereo not given) [PENTAZOCINE HYDROCHLORIDE] | – | – | 1.4 mg/kg | 8 mg/kg | 220 mg/kg | – | –
